Laboratory results taken from paper PMC3304490 (Biochemical Journal, 2012).
Several values for one entry are separate records, joined by “and”; a condition that tells them apart may be missing. Equal entries are not always repeated. Where two headings read alike, the source gives them in different places.

How the values were obtained:
[1] = target: CR3 (DxDxD) domain of LRP (Homo sapiens, UniProt Q07954); assay: Tryptophan fluorescence titration of amino acid ligands with CR3 domain; type: binding; conditions: for ΔG^u: unitary free energy
Sequence of CR3 (DxDxD) domain of LRP (Q07954 852-892 limits assumed): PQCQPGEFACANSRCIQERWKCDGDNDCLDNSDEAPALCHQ
Summary of the method: (§1)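 Each CR domain (1–3 μM) was titrated at 298 K in buffer with 1 mM Ca2+ and 0.1% PEG 8000: 20 mM Mes at pH 5.5 or 20 mM Tris/HCl at pH 7.4, with NaCl set to the target ionic strength. Tryptophan emission (λex 280 nm) was read at the wavelength of maximal change and averaged over 120 s, with blank and dilution correction. Kd came from a non-linear single-site fit, using the protonated ligand fraction.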

[2] = target: CR5 (DxDDD) domain of LRP (Homo sapiens, UniProt Q07954); assay: Tryptophan fluorescence titration of amino acid ligands with CR5 domain; type: binding; conditions: for ΔG^u: unitary free energy
Sequence of CR5 (DxDDD) domain of LRP (Q07954 934-973 limits assumed): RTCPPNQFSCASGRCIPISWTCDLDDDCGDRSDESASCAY
Summary of the method: as §1

[3] = target: CR8 (DxDxD) domain of LRP (Homo sapiens, UniProt Q07954); assay: Tryptophan fluorescence titration of amino acid ligands with CR8 domain; type: binding; conditions: for ΔG^u: unitary free energy; for fold weaker Kd than lysine methyl ester: pH 5.5, I=0.02; for slope of Debye–Hückel plot (−zA×zB): ionic-strength-dependence of binding
Sequence of CR8 (DxDxD) domain of LRP (Q07954 1060-1099 limits assumed): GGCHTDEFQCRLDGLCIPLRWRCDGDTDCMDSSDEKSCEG

[4] = target: D1085A (DxxxD) CR8 variant (Homo sapiens, UniProt Q07954, D1085A); assay: Tryptophan fluorescence titration of amino acid ligands with CR8 variant D1085A; type: binding; conditions: for Kd: I=0.02, pH 5.5, 298 K; for ΔG^u: unitary free energy
Sequence of D1085A (DxxxD) CR8 variant (Q07954 1060-1099 D1085A limits assumed): as the sequence (Q07954 1060-1099 limits assumed) above, with D26A counted along it
Summary of the method: as §1

[5] = tested on: cluster II CR domains of LRP; assay: Fluorescence titrations, summary statements across several CR domains; type: binding
Summary of the method: as §1

[6] = cited from earlier work
[7] = pKa values used for correction of ligand concentration; type: physicochemical; conditions: pH 5.5
[8] = physiological ionic strength, binding favoured at pH 7.4
[9] = Table 3, pH 7.4, ionic strength not given
[10] = CR3, CR5 and CR8, I=0.02, both pH values
[11] = irrespective of ionic strength or pH, results not shown

COC(=O)[C@@H](N)CCCN=C(N)N [Arginine methyl ester]
ΔG° ([1]; I=0.02, pH 5.5): -18.1 kJ/mol
Kd ([1]; I=0.02, pH 5.5, 298 K): 0.68 ± 0.07 mM
ΔG° ([1]; I=0.02, pH 7.4): -17.8 kJ/mol
ΔG° ([1]; I=0.17, pH 5.5): -15.3 kJ/mol
Kd ([1]; I=0.17, pH 5.5, 298 K): 2.09 ± 0.16 mM
ΔG° ([1]; I=0.17, pH 7.4): -17.7 kJ/mol
ΔG^u ([1]; I=0.02, pH 5.5): -28.0 kJ/mol
ΔG^u ([1]; I=0.02, pH 7.4): -27.7 kJ/mol
ΔG^u ([1]; I=0.17, pH 5.5): -25.2 kJ/mol
ΔG^u ([1]; I=0.17, pH 7.4): -27.6 kJ/mol
ΔG° ([2]; I=0.02, pH 5.5): -20.2 kJ/mol
Kd ([2]; I=0.02, pH 5.5, 298 K): 0.29 ± 0.01 mM
ΔG° ([2]; I=0.02, pH 7.4): -18.5 kJ/mol
ΔG° ([2]; I=0.17, pH 5.5): -17.5 kJ/mol
Kd ([2]; I=0.17, pH 5.5, 298 K): 0.84 ± 0.05 mM
ΔG° ([2]; I=0.17, pH 7.4): -17.8 kJ/mol
difference in ΔG° between pH 5.5 and 7.4 [2, 8]: 0.3 kJ/mol
ΔG^u ([2]; I=0.02, pH 5.5): -30.1 kJ/mol
ΔG^u ([2]; I=0.02, pH 7.4): -28.3 kJ/mol
ΔG^u ([2]; I=0.17, pH 5.5): -27.4 kJ/mol
ΔG^u ([2]; I=0.17, pH 7.4): -27.7 kJ/mol
ΔG° ([3]; I=0.02, pH 5.5): -21.0 kJ/mol
Kd ([3]; I=0.02, pH 5.5, 298 K): 210 ± 10 µM
ΔG° ([3]; I=0.02, pH 7.4): -19.6 kJ/mol
ΔG° ([3]; I=0.17, pH 5.5): -17.7 kJ/mol
Kd ([3]; I=0.17, pH 5.5, 298 K): 780 ± 10 µM
ΔG° ([3]; I=0.17, pH 7.4): -18.5 kJ/mol
ΔG^u ([3]; I=0.02, pH 5.5): -30.9 kJ/mol
ΔG^u ([3]; I=0.02, pH 7.4): -29.5 kJ/mol
ΔG^u ([3]; I=0.17, pH 5.5): -27.6 kJ/mol
ΔG^u ([3]; I=0.17, pH 7.4): -28.4 kJ/mol
ΔG° ([4]; I=0.02, pH 5.5): -14.6 kJ/mol
Kd [4]: 2.8 ± 0.11 mM
ΔG° ([4]; I=0.02, pH 7.4): -13.1 kJ/mol
ΔG^u ([4]; I=0.02, pH 5.5): -24.5 kJ/mol
ΔG^u ([4]; I=0.02, pH 7.4): -23.0 kJ/mol

NCCCC[C@H](N)C(=O)O [unmodified lysine, lysine]
Kd [3]: 1050 µM
fold weaker Kd than lysine methyl ester [3]: 6 fold

COC(=O)[C@H](CCCCN)NC(C)=O [N^α-acetyl-lysine methyl ester]
ΔG° ([1]; I=0.02, pH 5.5): -14.5 kJ/mol
Kd ([1]; I=0.02, pH 5.5, 298 K): 2.9 ± 0.12 mM
ΔG° ([1]; I=0.02, pH 7.4): -15.5 kJ/mol
ΔG° ([1]; I=0.17, pH 5.5): -14.5 kJ/mol
Kd ([1]; I=0.17, pH 5.5, 298 K): 2.9 ± 0.28 mM
ΔG° ([1]; I=0.17, pH 7.4): -14.9 kJ/mol
ΔG° ([2]; I=0.02, pH 5.5): -15.7 kJ/mol
Kd ([2]; I=0.02, pH 5.5, 298 K): 1.8 ± 0.16 mM
ΔG° ([2]; I=0.02, pH 7.4): -15.9 kJ/mol
ΔG° ([2]; I=0.17, pH 5.5): -15.0 kJ/mol
Kd ([2]; I=0.17, pH 5.5, 298 K): 2.3 ± 0.49 mM
ΔG° ([2]; I=0.17, pH 7.4): -14.8 kJ/mol
ΔG° ([3]; I=0.02, pH 5.5): -14.3 kJ/mol
Kd ([3]; I=0.02, pH 5.5, 298 K): 3100 ± 440 µM
ΔG° ([3]; I=0.02, pH 7.4): -15.7 kJ/mol
ΔG° ([3]; I=0.17, pH 5.5): -14.7 kJ/mol
Kd ([3]; I=0.17, pH 5.5, 298 K): 2600 ± 280 µM
ΔG° ([3]; I=0.17, pH 7.4): -14.3 kJ/mol
ΔG° ([4]; I=0.02, pH 5.5): -10.8 kJ/mol
Kd [4]: 12.8 ± 2 mM
ΔG° ([4]; I=0.02, pH 7.4): -10.8 kJ/mol
loss of binding energy for D1085A ([4]; compared with domains with central aspartate): 3.5 to 5.1 kJ/mol
range of ΔG° values ([5]; CR3, CR5 and CR8, two ionic strengths, pH 5.5 and 7.4): -15.9 to -14.3 kJ/mol

Aspartate methyl ester
ΔG° ([1]; Table 3, pH 5.5): -6.2 kJ/mol
ΔG° ([1]; Table 3, pH 7.4): -6.7 kJ/mol
Kd [1, 9]: 66 ± 11 mM
ΔG° ([2]; Table 3, pH 5.5): -7.0 kJ/mol
ΔG° ([2]; Table 3, pH 7.4): -6.8 kJ/mol
Kd [2, 9]: 63 ± 5 mM
ΔG° ([3]; Table 3, pH 5.5): -6.3 kJ/mol
ΔG° ([3]; Table 3, pH 7.4): -5.3 kJ/mol
fold weaker Kd of D1085A variant than of CR8 [4]: ~ 3 fold
ΔG° ([4]; Table 3, pH 5.5): -3.6 kJ/mol
ΔG° ([4]; Table 3, pH 7.4): -3.3 kJ/mol
fold weaker Kd than lysine methyl ester ([5]; Table 3 domains): 65–450 fold
ΔΔG° compared with lysine methyl ester ([5]; Table 3 domains): 10.3 to 15.2 kJ/mol
perturbation of CR domain tryptophan fluorescence in presence of EDTA ([5]; titrations repeated with EDTA to remove Ca^2+, results not shown): no perturbation

COC(=O)[C@H](C)N [Alanine methyl ester]
Kd [2]: 4.1 ± 0.24 mM
ΔG° ([2]; Table 3, pH 5.5): -13.6 kJ/mol
fold weaker Kd than lysine methyl ester ([2]; pH 5.5): 23 fold
Kd [3]: 4900 ± 250 µM
ΔG° ([3]; Table 3, pH 5.5): -13.2 kJ/mol
fold weaker Kd than lysine methyl ester [3]: 28 fold
ΔΔG° compared with lysine methyl ester ([5]; CR5 and CR8): 7.8 to 8.3 kJ/mol

COC(=O)[C@@H](N)CCCCN [Lysine methyl ester]
ΔG° ([1]; I=0.02, pH 5.5): -18.7 kJ/mol
Kd ([1]; I=0.02, pH 5.5, 298 K): 0.53 ± 0.05 mM
ΔG° ([1]; I=0.02, pH 7.4): -20.8 kJ/mol
ΔG° ([1]; I=0.17, pH 5.5): -16.7 kJ/mol
Kd ([1]; I=0.17, pH 5.5, 298 K): 1.19 ± 0.11 mM
ΔG° ([1]; I=0.17, pH 7.4): -19.6 kJ/mol
difference in ΔG° between pH 5.5 and 7.4 [1, 8]: 2.9 kJ/mol
ΔG^u ([1]; I=0.02, pH 5.5): -28.6 kJ/mol
ΔG^u ([1]; I=0.02, pH 7.4): -30.7 kJ/mol
ΔG^u ([1]; I=0.17, pH 5.5): -26.6 kJ/mol
ΔG^u ([1]; I=0.17, pH 7.4): -29.5 kJ/mol
ΔG° ([2]; I=0.02, pH 5.5): -21.4 kJ/mol
Kd ([2]; I=0.02, pH 5.5, 298 K): 0.18 ± 0.01 mM
ΔG° ([2]; I=0.02, pH 7.4): -20.3 kJ/mol
ΔG° ([2]; I=0.17, pH 5.5): -18.4 kJ/mol
Kd ([2]; I=0.17, pH 5.5, 298 K): 0.6 ± 0.04 mM
ΔG° ([2]; I=0.17, pH 7.4): -19.4 kJ/mol
ΔG^u ([2]; I=0.02, pH 5.5): -31.2 kJ/mol
ΔG^u ([2]; I=0.02, pH 7.4): -30.2 kJ/mol
ΔG^u ([2]; I=0.17, pH 5.5): -28.3 kJ/mol
ΔG^u ([2]; I=0.17, pH 7.4): -29.3 kJ/mol
ΔG° ([3]; 298 K, pH 7.4, I=0.17, from interpolated Kd): -19.5 kJ/mol
ΔG° ([3]; I=0.02, pH 5.5): -21.5 kJ/mol
Kd ([3]; I=0.02, pH 5.5, 298 K): 170 ± 10 µM
ΔG° ([3]; I=0.02, pH 7.4): -21.4 kJ/mol
ΔG° ([3]; I=0.17, pH 5.5): -18.5 kJ/mol
Kd ([3]; I=0.17, pH 5.5, 298 K): 570 ± 20 µM
ΔG° ([3]; I=0.17, pH 7.4): -19.7 kJ/mol
blue shift of CR8 tryptophan fluorescence ([3]; at saturation (Figure 2)): approximately 7 nm
slope of Debye–Hückel plot (−zA×zB) ([3]; pH 5.5): 2.2
maximum quench of CR8 fluorescence at saturation ([3]; pH 7.4, I=0.17, 294 K (Figure 2)): 66%
ΔS° ([3]; pH 7.4, I=0.17, van't Hoff analysis): 29 J·K^−1·mol^−1
slope of Debye–Hückel plot (−zA×zB) ([3]; pH 7.4): 1.5 and 1.53
ΔG ([3]; physiological conditions of 310 K and I=0.17, pH 7.4): -19.1 kJ/mol
Kd ([3]; read-out: interpolated Kd, 298 K, pH 7.4, I=0.17, from van't Hoff plot): 380 µM
ΔG^u ([3]; I=0.02, pH 5.5): -31.4 kJ/mol
ΔG^u ([3]; I=0.02, pH 7.4): -31.2 kJ/mol
ΔG^u ([3]; I=0.17, pH 5.5): -28.4 kJ/mol
ΔG^u ([3]; I=0.17, pH 7.4): -29.6 kJ/mol
ΔH° ([3]; van't Hoff plot 279–310 K, pH 7.4, I=0.17): -10.7 kJ/mol
Kd of D1085A, fold higher than for N^α-acetyl-lysine methyl ester [4]: ~ 3 fold
ΔG° ([4]; I=0.02, pH 5.5): -13.9 kJ/mol
Kd [4]: 3.7 ± 0.13 mM
ΔG° ([4]; I=0.02, pH 7.4): -13.7 kJ/mol
fold decrease of Kd compared with N^α-acetyl-lysine methyl ester ([4]; pH 5.5 and I=0.02): less than 4 fold
ΔG^u ([4]; I=0.02, pH 5.5): -23.8 kJ/mol
ΔG^u ([4]; I=0.02, pH 7.4): -23.6 kJ/mol
fold reduction in Kd compared with N^α-acetyl-lysine methyl ester [5, 10]: 5–18 fold
increase in ΔG° compared with N^α-acetyl-lysine methyl ester [5, 10]: 4.3 to 7.2 kJ/mol
pKa ([6]; α-amino group): 7.2

CCOC(=O)[C@@H](N)CCCCN [lysine ethyl ester]
binding affinity compared with lysine methyl ester [1, 11]: negligible difference
binding affinity compared with lysine methyl ester [2, 11]: negligible difference
binding affinity compared with lysine methyl ester [3, 11]: negligible difference

COC(=O)[C@@H](N)Cc1c[nH]cn1 [Histidine methyl ester]
ΔG° ([1]; Table 3, pH 5.5): -16.7 kJ/mol
ΔG° ([2]; Table 3, pH 5.5): -19.9 kJ/mol
ΔG° ([3]; Table 3, pH 5.5): -20.2 kJ/mol
ΔG° ([4]; Table 3, pH 5.5): -13.3 kJ/mol
fraction of the imidazole protonated [7]: ~ 40%
ΔΔG° compared with lysine methyl ester ([5]; four domains, pH 5.5 and low ionic strength): 0.6 to 2 kJ/mol
pKa ([6]; side chain (imidazole)): 5.33
